In paper PMC5615155 (Toxicology Reports, 2017):
Entries after “also recorded” stand apart in the source; their conditions may differ.

Key:
[1] = single-dose pharmacokinetics and oral bioavailability; type: in vivo, Sprague-Dawley rats; settings: for clearance: CL, S2218 iv 1 mg/kg bw
CYP2D6 = CYP2D6 (Homo sapiens, UniProt P10635); assay: CYP inhibition, spectrofluorimetric; type: biochemical; settings: recombinant human CYP2D6 expressed in insect Sf9 cells
Summary of the method: (§1)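 Inhibition was assayed with recombinant human CYP isoforms expressed in insect Sf9 cells. Turnover of spectrofluorimetric substrates was read by fluorescence. Test compound was tested at a single concentration of 10 μM.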

[2] = system: S. typhimurium strains TA98, TA100, TA1535, TA1537; assay: bacterial reverse mutation test; type: cell-based
Summary of the method: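 GLP plate-incorporation Ames test per OECD 471 with S. typhimurium TA98, TA100, TA1535, TA1537 and E. coli WP2 uvrA, ± Aroclor 1254-induced male rat liver S9. An initial toxicity-mutation phase (1.5–5000 μg/plate) set the range for the confirmatory assay at 100, 333, 1000, 3333 and 5000 μg/plate. Negative and positive controls were included. Toxicity and precipitate were noted.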

solubility / dissolution = type: physicochemical; settings: S8069 at 10 mg/mL; S2218 at all dose levels
CYP3A4 = CYP3A4 (Homo sapiens, UniProt P08684); assay: CYP inhibition, spectrofluorimetric; type: biochemical; settings: recombinant human CYP3A4 expressed in insect Sf9 cells
Sequence of CYP3A4 (P08684 whole entry): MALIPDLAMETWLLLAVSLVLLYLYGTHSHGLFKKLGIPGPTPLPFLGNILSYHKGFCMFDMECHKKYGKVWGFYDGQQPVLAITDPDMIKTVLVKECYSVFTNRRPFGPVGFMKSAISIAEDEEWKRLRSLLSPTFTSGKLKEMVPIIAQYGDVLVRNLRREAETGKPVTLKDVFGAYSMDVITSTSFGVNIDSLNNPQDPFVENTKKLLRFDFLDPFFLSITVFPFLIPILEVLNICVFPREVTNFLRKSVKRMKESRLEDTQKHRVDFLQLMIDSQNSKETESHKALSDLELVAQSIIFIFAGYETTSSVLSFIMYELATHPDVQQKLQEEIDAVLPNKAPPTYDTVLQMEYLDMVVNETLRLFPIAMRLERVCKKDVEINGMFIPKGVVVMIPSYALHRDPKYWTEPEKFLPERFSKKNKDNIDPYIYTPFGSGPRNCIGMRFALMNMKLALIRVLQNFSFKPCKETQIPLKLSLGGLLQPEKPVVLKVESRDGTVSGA
Summary of the method: as §1

[3] = toxicokinetics in 13-week dietary study; type: in vivo, Sprague-Dawley rats
[4] = female, Sprague-Dawley, rat, plasma, iv, 1 mg/kg
[5] = female, Sprague-Dawley, rat, plasma, po, 10 mg/kg
[6] = female, Sprague-Dawley, rat, plasma, po, 30 mg/kg
[7] = female, Sprague-Dawley, rat, plasma, po, 100 mg/kg
[8] = male, Sprague-Dawley, rat, plasma, iv, 1 mg/kg
[9] = male, Sprague-Dawley, rat, plasma, po, 10 mg/kg
[10] = male, Sprague-Dawley, rat, plasma, po, 30 mg/kg
[11] = male, Sprague-Dawley, rat, plasma, po, 100 mg/kg

Sequence of CYP2D6 (P10635 whole entry, canonical isoform): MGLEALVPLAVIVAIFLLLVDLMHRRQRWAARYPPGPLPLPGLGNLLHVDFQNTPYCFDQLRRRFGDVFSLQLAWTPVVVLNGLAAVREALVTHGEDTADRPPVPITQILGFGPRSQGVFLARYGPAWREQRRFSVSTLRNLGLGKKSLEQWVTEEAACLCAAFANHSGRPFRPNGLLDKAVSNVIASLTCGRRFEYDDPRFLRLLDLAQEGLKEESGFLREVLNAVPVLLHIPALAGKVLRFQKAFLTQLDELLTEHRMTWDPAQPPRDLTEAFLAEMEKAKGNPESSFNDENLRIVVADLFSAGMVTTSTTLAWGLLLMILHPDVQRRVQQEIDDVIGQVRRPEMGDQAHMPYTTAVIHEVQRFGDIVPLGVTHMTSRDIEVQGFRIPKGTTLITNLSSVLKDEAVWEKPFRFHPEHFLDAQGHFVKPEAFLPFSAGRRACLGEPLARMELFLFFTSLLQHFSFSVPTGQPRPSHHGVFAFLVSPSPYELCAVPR

Cc1cc(C(=O)NC(C)(C)COc2cccc3c2C(N)=NS(=O)(=O)N3)cc(C)n1 [S2218, N-(1-((4-amino-2,2-dioxido-1H-benzo[c][1,2,6]thiadiazin-5-yl)oxy)-2-methylpropan-2-yl)-2,6-dimethylisonicotinamide]
female/male ratio of mean AUClast ([1]; IV 1 mg/kg): 0.88
female/male ratio of mean Cmax ([1]; IV 1 mg/kg): 1.06
t1/2 ([1]; S2218 oral gavage 10 mg/kg bw, M, 10 mg/kg): 45.8 ± 4.38 min
bioavailability ([1]; both, Sprague-Dawley, rat, plasma, po, %F, both test articles, male and female rats, all doses): 0.14 to 0.77%
AUC(0-t) [1, 4]: 440 ± 57.1 ng·h/mL
Cmax [1, 4]: 3150 ± 399 ng/mL
Tmax [1, 4]: 1.98 min
Vd [1, 4]: 0.575 L/kg
clearance ([1]; female, Sprague-Dawley, rat, plasma, iv, 1 mg/kg, F): 38.3 mL/min/kg
half-life ([1]; female, Sprague-Dawley, rat, plasma, iv, 1 mg/kg, t1/2, S2218 iv 1 mg/kg bw, F): 10.4 ± 0.24 min
AUC(0-t) [1, 5]: 19.1 ± 10.5 ng·h/mL
Cmax [1, 5]: 22.1 ± 8.55 ng/mL
Tmax [1, 5]: 18.8 ± 7.5 min
AUC(0-t) [1, 6]: 37.7 ± 14 ng·h/mL
Cmax [1, 6]: 36.8 ± 14.8 ng/mL
Tmax [1, 6]: 18.8 ± 7.5 min
AUC(0-t) [1, 7]: 65.9 ± 34.6 ng·h/mL
Cmax [1, 7]: 38.7 ± 20.4 ng/mL
Tmax [1, 7]: 15 min
half-life ([1]; female, Sprague-Dawley, rat, plasma, po, mean t1/2 of S2218 in plasma, oral dose of S2218 or S8069, female rats): 45 to 75 min
CL as % of hepatic blood flow ([1]; iv, F): 69.6%
Vss as % of total body water volume ([1]; iv, F): 86.1%
CL as % of hepatic blood flow ([1]; iv, M): 60.9%
Vss as % of total body water volume ([1]; iv, M): 80.2%
AUC(0-t) [1, 8]: 500 ± 47.9 ng·h/mL
Cmax [1, 8]: 2980 ± 291 ng/mL
Tmax [1, 8]: 1.98 min
Vd [1, 8]: 0.536 L/kg
clearance ([1]; male, Sprague-Dawley, rat, plasma, iv, 1 mg/kg, M): 33.5 mL/min/kg
half-life ([1]; male, Sprague-Dawley, rat, plasma, iv, 1 mg/kg, t1/2, S2218 iv 1 mg/kg bw, M): 11.1 ± 1.56 min
AUC(0-t) [1, 9]: 18.1 ± 4.84 ng·h/mL
Cmax [1, 9]: 16.8 ± 6.03 ng/mL
Tmax [1, 9]: 18.8 ± 7.5 min
AUC(0-t) [1, 10]: 33.2 ± 20.7 ng·h/mL
Cmax [1, 10]: 31.2 ± 14.6 ng/mL
Tmax [1, 10]: 22.5 ± 8.64 min
AUC(0-t) [1, 11]: 96.6 ± 31.4 ng·h/mL
Cmax [1, 11]: 76.3 ± 28.8 ng/mL
Tmax [1, 11]: 20 ± 8.64 min
half-life ([1]; male, Sprague-Dawley, rat, plasma, po, mean t1/2 of S2218 in plasma, oral dose of S2218 or S8069, male rats): 40.2 to 51.6 min
inhibition at 10 μM (CYP2D6): ≤ 7%
Reverse mutation (in vitro), result ([2]; 100–5000 μg/plate, plate incorporation, ±S9): not found to be mutagenic; also recorded: Negative
cytotoxicity (background lawn / revertant colonies) ([2]; all tester strains, ±S9, up to 5000 μg per plate): No cytotoxicity
concentration at which precipitate was observed ([2]; confirmatory mutagenicity assay): ≥ 3333 μg per plate
concentration at which precipitate was observed ([2]; initial toxicity-mutation assay): 5000 μg per plate
state in 1% methylcellulose dosing formulation (solubility / dissolution): formed a suspension
inhibition at 10 μM (CYP3A4): ≤ 7%
ACUM Ratio (dose-normalized AUC0-24h Day 91/Day 7) ([3]; 30 mg/kg bw, M + F): 1.88
ACUM Ratio (dose-normalized AUC0-24h Day 91/Day 7) ([3]; 70 mg/kg bw, M + F): 0.954
ACUM Ratio (dose-normalized AUC0-24h Day 91/Day 7) ([3]; 140 mg/kg bw, F): 0.768
ACUM Ratio (dose-normalized AUC0-24h Day 91/Day 7) ([3]; 140 mg/kg bw, M): 4.55
ACUM Ratio (dose-normalized AUC0-24h Day 91/Day 7) ([3]; 140 mg/kg bw, M + F): 2.30
